Calls of active or inactive are those of the source. No cut-off for these calls is given here.
What was measured:
[1] = target: T1, NAD-dependent protein deacetylase sirtuin-1 (Homo sapiens) (UniProt Q96EB6); assay: Activation of SIRT1 expressed in HEK293 cells assessed as increase in enzyme deacetylation activity at 10 uM using acetylated p53 substrate and NAD+ by bioluminescence assay; assay type: cell-based
T1 sequence (whole entry): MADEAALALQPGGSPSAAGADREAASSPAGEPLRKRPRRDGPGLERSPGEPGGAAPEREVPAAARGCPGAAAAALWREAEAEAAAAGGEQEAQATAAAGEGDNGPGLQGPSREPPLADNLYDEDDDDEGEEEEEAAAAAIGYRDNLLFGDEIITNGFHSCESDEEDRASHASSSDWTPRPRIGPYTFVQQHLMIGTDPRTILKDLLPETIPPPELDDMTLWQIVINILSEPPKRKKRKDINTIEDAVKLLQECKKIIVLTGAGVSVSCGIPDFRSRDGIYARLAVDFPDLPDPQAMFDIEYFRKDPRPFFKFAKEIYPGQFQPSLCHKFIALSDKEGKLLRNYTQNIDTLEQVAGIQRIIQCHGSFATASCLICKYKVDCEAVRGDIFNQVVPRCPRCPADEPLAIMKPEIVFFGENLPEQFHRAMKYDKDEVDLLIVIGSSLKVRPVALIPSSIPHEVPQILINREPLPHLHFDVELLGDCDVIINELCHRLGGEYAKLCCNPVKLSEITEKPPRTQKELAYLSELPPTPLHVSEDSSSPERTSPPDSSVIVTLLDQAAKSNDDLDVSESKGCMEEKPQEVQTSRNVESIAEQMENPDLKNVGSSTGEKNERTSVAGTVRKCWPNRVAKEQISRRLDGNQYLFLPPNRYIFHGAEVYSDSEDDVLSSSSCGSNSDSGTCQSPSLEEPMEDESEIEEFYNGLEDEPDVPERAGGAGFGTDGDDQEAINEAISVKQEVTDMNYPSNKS
How it was run: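 Enzyme–compound premix 10 min, then substrate/NAD+ added and run 2 h. Quenched with LDH reagent containing nicotinamide for 1 h. Read by luciferase/FMN-oxidoreductase/decanal luminescence within 15 min. DMSO reaction as positive control, no-enzyme as blank.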

[2] = target: T1, NAD-dependent protein deacetylase sirtuin-1 (Homo sapiens); assay: Activation of SIRT1 expressed in HEK293 cells assessed as reduction in p53 transcriptional activity at 10 uM incubated for 12 hrs by luciferase reporter gene assay; assay type: cell-based
How it was run: (§1)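 HEK293 cells in DMEM with 10% FBS, plated at 10^5 cells/well. After 24 h, PEI-transfected with PG13-luc (wt p53 sites), myc-p53, flag-SIRT1 and RSV-β-gal. Treated 24 h post-transfection for 12 h. Luciferase normalized to internal control. Triplicate experiments, mean ± SD.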

[3] = target: T1, NAD-dependent protein deacetylase sirtuin-1 (Homo sapiens); assay: Activation of SIRT1 expressed in HEK293 cells assessed as increase in enzyme deacetylation activity pre-incubated for 10 mins before addition of acetylated p53 peptide substrate and NAD+ by NAD+/NADH assay; assay type: cell-based
How it was run: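 Cell-free SIRT1 (0.1 U/mL) with 10 μM NAD+ and 20 μM Ac-p53 peptide in Tris/Cl pH 8.0, NaCl, KCl, MgCl2, BSA buffer. Enzyme–compound premix 10 min at room temperature, then 6 h at ambient temperature. Stopped with NAD/NADH recycling enzyme mix containing 1 mM nicotinamide; absorbance read after 2 h. DMSO and no-enzyme controls.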

[4] = target: T1, NAD-dependent protein deacetylase sirtuin-1 (Homo sapiens); assay: Activation of SIRT1 expressed in HEK293 cells assessed as reduction in p53 transcriptional activity incubated for 12 hrs by luciferase reporter gene assay; assay type: cell-based; how it was run: as §1
[5] = target: T1, NAD-dependent protein deacetylase sirtuin-1 (Homo sapiens); assay: Activation of SIRT1 expressed in HEK293 cells assessed as increase in NAD to NADH ratio at 20 uM after 12 hrs by NAD+/NADH assay

Compound	Activity [1]	Activity [2]	Activity [3]	Activity [4]	Activity [5] [%]
COc1cc2ccc(=O)oc2c(OC)c1OC[C@@H](O)[C@](C)(O)CC[C@H]1OC1(C)C	Active	Active	Dose-dependent effect	Dose-dependent effect	> 50
COc1cc2ccc(=O)oc2c(OC)c1OC/C=C(\C)CCC=C(C)C	Active	Active	Dose-dependent effect	Dose-dependent effect	> 50
COc1cc2ccc(=O)oc2c(OC)c1OC[C@H](O)[C@@H](C)[C@@H]1O[C@H]1C=C(C)C	Active	Active	Dose-dependent effect	Dose-dependent effect	> 50
COc1cc2ccc(=O)oc2c(OC)c1OC[C@@H](O)[C@](C)(O)CCC=C(C)C	Active	Active	Dose-dependent effect	Dose-dependent effect	> 50

— ChEMBL document CHEMBL2069229, “Terpenylated coumarins as SIRT1 activators isolated from Ailanthus altissima” (J Nat Prod, 2012)
